We go through three molecules from ChEMBL document CHEMBL1158769, “Macrophage activating effects of new alkamides from the roots of Echinacea species” (J Nat Prod, 2005).

One data set relates to RAW264.7. Nature of the data set: Inhibition of LPS-stimulated NO production in mouse RAW264.7 cells. The class given is functional. The following applies: read-out: ID50 (the source's name). In a few lines: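 In some runs the compound medium was removed and the cells washed before LPS. Supernatant nitrite measured by Griess reagent at A550. Relative NO = (Exp-OD − Control-OD)/(LPS-OD − Control-OD) × 100%.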

The nature of data set [1]: Toxicity in mouse RAW264.7 cells by MTT assay. The class given is cell-based. The settings on record: read-out: TD50 (the source's name). The procedure, abridged: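 RAW 264.7 cells exposed to a range of alkamide concentrations for 24 h, or for 4 h followed by 24 h in fresh medium. Cells washed, labeled with MTT for 4 h, lysed in DMSO, formazan read at A540. Viability = Exp-OD/Control-OD × 100%, with control at the same cell number.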

In brackets after ≈: the same amount, converted by molar mass.

Regarding `CCCCCCC/C=C/C=C/C(=O)NCC(C)C`, the IC50 in the data set on RAW264.7 amounted to 6 µg/mL (≈ 23.9 µM). Further, the CC50 in data set [1] is 12.5 µg/mL (≈ 49.7 µM).

As for `C/C=C/C=C\CC/C=C/C=C/C(=O)NCC(C)C`, the IC50 in the data set on RAW264.7 turned out to be 6 µg/mL (≈ 24.3 µM). The CC50 in data set [1] stood at 50 µg/mL (≈ 202 µM).

Take `C/C=C\C=C/CC/C=C/C=C/C(=O)NCC(C)C`: the IC50 in the data set on RAW264.7 is 6 µg/mL (≈ 24.3 µM). Further, the CC50 in data set [1] worked out at 50 µg/mL (≈ 202 µM).
